From publication PMC3736091 (Molecular cancer therapeutics, 2013)

Tests used:
SW620 cells = test: Clonogenic survival assay, SW620; assay type: cell-based, human; conditions: 16 hr
How it was run: (§1)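 Clonogenic assay in RPMI 1640 + 10% FBS, 37°C, 5% CO2, <30 passages; HCT116-N7 stably expresses HPV16 E6. Exponentially growing cells had 16 h exposure to cytotoxic (etoposide, doxorubicin or camptothecin; etoposide 1 μM for the bar data) ± test compound 1 μM in 0.5% DMSO, then were seeded for colonies. Survival was normalised to DMSO or inhibitor-alone control. Enhancement factor = survival cytotoxic alone ÷ survival combination, per experiment; 3 independent experiments.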

LoVo cells = test: Clonogenic survival assay, LoVo; assay type: cell-based, human; conditions: LoVo, 16 hr
How it was run: as §1

ATR = ATR (Homo sapiens, UniProt Q13535); conditions: read-out: Enzyme IC50 ATR; purified enzyme; data previously reported; cited from earlier work
PI4K = conditions: read-out: Enzyme IC50 PI4K; purified enzyme; data previously reported; cited from earlier work
human tumour cell lines = conditions: cited from earlier work
[1] = target: ATM activity in SW620 cells (Homo sapiens, UniProt Q13315); test: Inhibition of cellular ATM activity, SW620; assay type: cell-based; conditions: 10 μM
[2] = Plasma and tumour concentrations in SW620 tumour-bearing nude mice; assay type: in vivo
How it was run: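 Female CD-1 nude mice carried SW620 s.c. flank xenografts (1×10^7 cells) of ~650 mm³. Test compound was given at 50 mg/kg i.p. in equimolar phosphoric acid/saline, pH 4. The comparator ATM inhibitor was given at 10 mg/kg i.p. in phosphoric acid, 5% DMSO, 10% encapsin, pH 4. Dosing volume was 10 ml/kg. Plasma and tumour were sampled at 1 and 4 h and analysed by HPLC; the tumour detection limit was 0.5 μM.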

PI3K = conditions: read-out: Enzyme IC50 PI3K; purified enzyme; data previously reported; cited from earlier work

ATM activity in SW620 cells, sequence (Q13315 whole entry): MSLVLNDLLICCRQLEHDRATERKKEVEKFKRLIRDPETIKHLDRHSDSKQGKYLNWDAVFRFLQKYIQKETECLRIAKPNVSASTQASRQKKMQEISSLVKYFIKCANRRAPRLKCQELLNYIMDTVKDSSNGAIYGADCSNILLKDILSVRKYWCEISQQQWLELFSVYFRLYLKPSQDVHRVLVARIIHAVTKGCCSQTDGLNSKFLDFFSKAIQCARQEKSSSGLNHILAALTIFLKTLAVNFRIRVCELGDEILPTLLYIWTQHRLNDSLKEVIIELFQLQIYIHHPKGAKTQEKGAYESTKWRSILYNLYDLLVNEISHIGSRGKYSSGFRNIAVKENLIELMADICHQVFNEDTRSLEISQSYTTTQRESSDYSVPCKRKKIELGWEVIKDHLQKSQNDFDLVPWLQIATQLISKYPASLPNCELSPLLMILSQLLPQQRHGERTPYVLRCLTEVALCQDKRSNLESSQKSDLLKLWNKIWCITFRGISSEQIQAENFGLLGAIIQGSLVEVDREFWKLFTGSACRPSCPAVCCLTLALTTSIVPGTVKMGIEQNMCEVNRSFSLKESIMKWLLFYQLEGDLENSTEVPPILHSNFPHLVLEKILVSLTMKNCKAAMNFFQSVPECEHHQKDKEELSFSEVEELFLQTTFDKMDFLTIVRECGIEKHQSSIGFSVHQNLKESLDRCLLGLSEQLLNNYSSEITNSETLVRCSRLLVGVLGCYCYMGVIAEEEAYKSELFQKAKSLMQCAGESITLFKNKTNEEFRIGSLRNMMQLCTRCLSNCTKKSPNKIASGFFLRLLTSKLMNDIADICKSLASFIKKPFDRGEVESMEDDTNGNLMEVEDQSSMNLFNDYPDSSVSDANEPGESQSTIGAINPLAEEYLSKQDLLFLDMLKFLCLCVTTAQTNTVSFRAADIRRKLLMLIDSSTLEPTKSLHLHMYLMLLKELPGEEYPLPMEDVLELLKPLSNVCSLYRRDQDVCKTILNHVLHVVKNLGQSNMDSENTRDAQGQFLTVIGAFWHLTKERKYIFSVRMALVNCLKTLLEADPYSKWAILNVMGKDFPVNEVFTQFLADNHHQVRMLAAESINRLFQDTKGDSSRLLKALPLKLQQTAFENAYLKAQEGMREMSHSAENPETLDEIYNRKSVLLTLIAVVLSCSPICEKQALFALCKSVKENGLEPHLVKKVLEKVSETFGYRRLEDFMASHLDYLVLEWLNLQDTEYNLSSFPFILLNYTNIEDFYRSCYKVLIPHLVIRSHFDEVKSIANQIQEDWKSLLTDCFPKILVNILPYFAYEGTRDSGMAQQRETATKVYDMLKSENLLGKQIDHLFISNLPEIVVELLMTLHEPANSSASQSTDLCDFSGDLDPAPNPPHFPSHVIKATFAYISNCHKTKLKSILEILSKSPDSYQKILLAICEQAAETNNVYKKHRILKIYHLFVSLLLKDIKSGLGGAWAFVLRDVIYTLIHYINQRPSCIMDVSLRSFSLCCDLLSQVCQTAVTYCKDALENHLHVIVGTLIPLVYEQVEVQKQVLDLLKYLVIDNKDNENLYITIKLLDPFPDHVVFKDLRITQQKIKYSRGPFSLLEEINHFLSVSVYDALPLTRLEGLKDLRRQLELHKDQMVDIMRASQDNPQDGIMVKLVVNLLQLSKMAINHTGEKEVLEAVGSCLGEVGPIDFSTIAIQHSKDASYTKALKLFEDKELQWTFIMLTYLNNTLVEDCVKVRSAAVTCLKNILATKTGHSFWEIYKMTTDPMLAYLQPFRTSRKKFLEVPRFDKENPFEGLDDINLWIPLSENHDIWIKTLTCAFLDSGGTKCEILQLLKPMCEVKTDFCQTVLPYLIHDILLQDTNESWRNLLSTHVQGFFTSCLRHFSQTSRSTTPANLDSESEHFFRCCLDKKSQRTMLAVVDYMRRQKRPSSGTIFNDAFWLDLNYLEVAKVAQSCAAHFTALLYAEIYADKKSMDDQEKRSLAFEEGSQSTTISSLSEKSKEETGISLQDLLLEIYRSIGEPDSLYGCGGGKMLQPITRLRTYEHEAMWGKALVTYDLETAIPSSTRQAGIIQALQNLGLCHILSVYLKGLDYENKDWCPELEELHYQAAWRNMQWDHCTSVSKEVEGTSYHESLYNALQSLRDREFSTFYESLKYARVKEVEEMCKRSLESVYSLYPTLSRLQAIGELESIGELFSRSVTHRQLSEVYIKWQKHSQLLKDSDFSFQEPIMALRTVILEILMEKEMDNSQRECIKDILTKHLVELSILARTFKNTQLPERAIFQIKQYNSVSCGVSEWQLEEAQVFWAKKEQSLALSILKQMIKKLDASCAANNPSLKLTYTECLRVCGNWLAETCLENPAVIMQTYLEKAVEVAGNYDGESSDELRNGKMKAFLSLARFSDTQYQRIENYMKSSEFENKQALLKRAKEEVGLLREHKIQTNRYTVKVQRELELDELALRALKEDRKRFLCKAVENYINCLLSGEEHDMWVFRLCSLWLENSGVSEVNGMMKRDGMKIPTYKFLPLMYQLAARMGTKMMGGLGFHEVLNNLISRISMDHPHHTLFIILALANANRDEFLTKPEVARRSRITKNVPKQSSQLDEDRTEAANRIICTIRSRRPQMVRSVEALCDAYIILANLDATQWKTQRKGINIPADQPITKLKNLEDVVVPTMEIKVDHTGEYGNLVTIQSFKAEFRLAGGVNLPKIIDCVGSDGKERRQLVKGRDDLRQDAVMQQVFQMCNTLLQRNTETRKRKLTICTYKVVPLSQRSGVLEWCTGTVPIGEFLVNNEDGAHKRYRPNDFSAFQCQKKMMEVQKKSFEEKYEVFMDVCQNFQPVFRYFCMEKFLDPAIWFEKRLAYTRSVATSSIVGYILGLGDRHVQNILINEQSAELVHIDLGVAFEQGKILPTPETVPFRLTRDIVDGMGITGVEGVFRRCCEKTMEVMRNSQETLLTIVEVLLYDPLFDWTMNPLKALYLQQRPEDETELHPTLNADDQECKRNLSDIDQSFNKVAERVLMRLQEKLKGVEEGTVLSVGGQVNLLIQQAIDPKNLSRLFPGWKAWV

For `CC[C@@]1(O)C(=O)OCc2c1cc1n(c2=O)Cc2cc3ccccc3nc2-1` [Camptothecin, camptothecin, reference compound], the “% Survival Cytotoxic alone” value (SW620 cells; SW620, cytotoxic 10 nM) was 2.4 ± 0.2% and the “% Survival Cytotoxic alone” value (LoVo cells; cytotoxic 10 nM) was 33 ± 7.9%.

For `COc1cccc2c1C(=O)c1c(O)c3c(c(O)c1C2=O)C[C@@](O)(C(=O)CO)C[C@@H]3O[C@H]1C[C@H](N)[C@H](O)[C@H](C)O1` [Doxorubicin, doxorubicin, reference compound], the “% Survival Cytotoxic alone” value (SW620 cells; SW620, cytotoxic 10 nM) was 50 ± 9%, the “% Survival Cytotoxic alone” value (SW620 cells; SW620, cytotoxic 100 nM) was 0.02 ± 0.01% and the “% Survival Cytotoxic alone” value (LoVo cells; cytotoxic 10 nM) was 47 ± 3.1%. The “% Survival Cytotoxic alone” value (LoVo cells; cytotoxic 100 nM) was 2.1 ± 0.5%.

In the case of `COc1cc([C@@H]2c3cc4c(cc3[C@@H](O[C@@H]3O[C@@H]5CO[C@@H](C)O[C@H]5[C@H](O)[C@H]3O)[C@H]3COC(=O)[C@H]23)OCO4)cc(OC)c1O` [Etoposide, etoposide, reference compound], the “% Survival Cytotoxic alone” value (SW620 cells; SW620, cytotoxic 100 nM) is reported as 89 ± 8.3%, the “% Survival Cytotoxic alone” value (SW620 cells; SW620, cytotoxic 1 μM) is reported as 3.8 ± 1.1% and the “% Survival Cytotoxic alone” value (LoVo cells; cytotoxic 100 nM) is reported as 58 ± 8.3%. For the same molecule, the “% Survival Cytotoxic alone” value (LoVo cells; cytotoxic 1 μM) was 3.9 ± 0.8%.

For `O=c1cc(-c2cccc3c2Sc2ccccc2S3)oc(N2CCOCC2)c1` [KU55933], the IC50 (ATR) is listed as > 10 µM, the IC50 (PI4K) is listed as > 10 µM and the “Concentration needed to induce in vitro chemo- and radio-sensitisation” value (human tumour cell lines) is listed as 10 µM. The “Inhibition of ATM activity” value [1] was “substantially inhibited ATM activity”, the Tumour concentration ([2]; 10 mg/kg i.p., SW620 xenograft, below limit of detection) was < 0.5 µM and the Plasma concentration ([2]; single dose 10 mg/kg i.p., SW620-bearing nude mice) was “over 1 μM”. For the same molecule, the IC50 (PI3K) was 1.7 µM.
